Hits are enriched below; roughly 1.5% of the tested compounds scored in any of these assays.
SENP1 FRET inh: blocks the human SENP1 SUMO protease catalytic domain; Q9P0U3; inhibition, % at 10 µM; 360,000 tested, 0.21% active; recombinant SENP1 catalytic domain, CyPet-SUMO1-YPet FRET cleavage; AID 624204;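 active = inhibition at least 30% at 10 µM, raw YFP signal under a set limit, fluorescence ratio 0.5 to 1.5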;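 note: 0% = enzyme with DMSO and 100% = no enzyme wells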
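material = recombinant human SENP1 catalytic domain, His6-tagged | quantity = 20 pM enzyme | reagent = 25 nM SUMO1 FRET substrate | compound dosing = 10 µM single point, 0.5% DMSO | timing = 50 min enzyme reaction, room temperature, light-protected | detection = FRET, CFP and YFP emission | control set = no-enzyme low, enzyme-DMSO high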
Platelet DG rel: platelet dense granule release activity; human platelet-rich plasma, SFLLRN dense granule ATP release, luminescence; inhibition, %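 (compounds screened at 7.5 µM in platelet-rich plasma)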; 300,000 tested, 0.22% active; AID 1663;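 active = mean replicate score, as percent of positive control, at or above 50; inconclusive = mean below 50 but at least one replicate at or above 50; inactive = mean and every replicate below 50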
Myeloid diff MLP: promotes myeloid progenitor differentiation. ER-HoxA9 myeloid progenitors, lysozyme-GFP differentiation, flow cytometry. calls only at 10 µM. 360,000 tested, 1% active. AID 624256;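 active = normalized GFP-positive differentiation at or above the plate's own cutoff, the solvent-only control mean plus 3 SD; inconclusive = no clear call, values can overlap the other calls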;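 note: cells exposed to compound for four days before flow analysis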
VLA-4 inh: inhibition in a human VLA-4 binding assay | P13612 | VLA-4 expressing cells, ligand binding flow cytometry | 330,000 tested, 0.2% active | inhibition, % (about 7 µM as worked out from the volumes in the protocol) | AID 2557; in the data active = inhibition above about 50%
An asterisk follows results filed as active; i = inactive; ? = inconclusive; · = no result shown; + = active, no number; ! = a repeat was not active.

SMILES | SENP1 FRET inh | Platelet DG rel | Myeloid diff MLP | VLA-4 inh
COc1ccc(-c2cnc3c(NC(C)=O)cc(-c4ccsc4)cn23)cc1OC | -25 | · | + | ·
COc1ccccc1CNc1nc(NC(C)C)nc2cc(-c3ccccc3)sc12 | -1 | · | + | ·
O=C1CC(Sc2nnnn2-c2ccccc2)C(=O)N1c1cccc(Cl)c1 (stereo not given) | 1 | 55* | · | 33
CN(C)S(=O)(=O)c1ccc(C(=O)Nc2ccccc2OC(F)(F)C(F)F)cc1 | 5 | -1 | + | -9
Brc1ccc(C2Nc3cccc4cccc(c34)N2)cc1 | -4 | · | + | ·
Nc1cc[n+](CC(=O)c2ccc3c(c2)OCCO3)cc1 | 2 | 4 | + | 5
Cc1ccc(-n2c(C)cc(/C=c3/sc4nc5ccccc5n4c3=O)c2C)cc1 | · | 61* | · | -4
CCOc1ccc(S(=O)(=O)NCc2ccccc2Cl)cc1C(N)=O | 3 | -14 | i | 15
CC(=O)N(Cc1ccc(F)cc1)C1=C(NCc2ccccc2)C(=O)c2ccccc2C1=O | -75 | 2 | + | ·
Cc1ccc(NC(=O)COC(=O)CCC(=O)c2cccs2)c(C)c1 | 6 | 1 | + | 5
Cc1ccc(C(C)C)c(OCc2nn(CC(=O)c3ccc(OC(F)F)cc3)c3[n+]2CCCCC3)c1 | 67* | -96 | i | 6
COc1ccccc1N1C(N)=NC(N)=NC1(C)C | 0 | -1 | +! | 20
CCCc1cc(C(=O)N2CCCC(N3CCN(c4ccccc4F)CC3)C2)n(C)n1 (stereo not given) | 2 | 53* | i | -2
O=C(N/N=C/c1ccco1)c1ccc(OCc2ccccc2)cc1 | 1 | -1 | i | -6
COc1ccccc1-c1cc(C(F)(F)F)nc(S(=O)(=O)CCCC(=O)N2CCOCC2)n1 | 0 | -1 | ? | -8
O=C1/C(=C/c2ccc(O)c(O)c2)SC(=S)N1Nc1ccccc1 | 36* | 15 | + | ·
CCN(CC)CCNc1ccc(C)c2sc3ccc(O)cc3c(=O)c12 | 39* | · | · | ·
COc1ccc2nc(NC(=O)c3ccoc3C)sc2c1 | 0 | 91* | i | -3
Cc1ccc(SCCSc2nc(C)cc(=O)[nH]2)cc1 | -1 | 6 | i | 28
COc1ccccc1CNc1ccc2c(c1)CCC2 | -46 | 1 | + | -253
Cc1ccccc1CNC(=O)C(=O)NCCC1CCCCN1S(=O)(=O)c1ccccc1 (stereo not given) | 0 | 4 | · | 1
CC(C)c1ccc(C2OCC(C)([N+](=O)[O-])CO2)cc1 (stereo not given) | 2 | · | i | ·
CCCCN(C(=O)c1ccc(N2CCCC2=O)cc1)c1c(N)n(CCC)c(=O)[nH]c1=O | 1 | · | i | -1
CCC(=O)Nc1cccc(NC(=S)NC(=O)c2ccccc2Cl)c1 | 2 | 7 | i | 16
CC(=O)Nc1ccc(NC(=O)CCc2c(C)noc2C)cc1 | -1 | · | i | ·
SMILES | SENP1 FRET inh | Platelet DG rel | Myeloid diff MLP | VLA-4 inh
COc1cccc(OCc2cc(/C=N/Nc3ccc(C(=O)O)cc3)ccc2OC)c1 | -2 | 65* | i | -3
CCCCn1c(N)c(N(Cc2ccccc2OC)C(=O)c2c(CC)noc2C)c(=O)[nH]c1=O | -5 | 6 | i | 6
Cn1cc(CN2CCC(n3nccc3NC(=O)CCOc3ccccc3)CC2)cn1 | 3 | -34 | i | -108
O=C(N/N=C/C(Br)=C/c1ccccc1)c1ccccc1[N+](=O)[O-] | 4 | -1 | i | 17
COc1ccc(CCNC(=O)CSc2nc(N)c3c(C)c(C)oc3n2)cc1OC | -1 | 74* | i | -6
COc1cccc(/C(O)=C/c2nc3ccc(C(=O)NCCc4cccc(C)c4)cc3[nH]c2=O)c1 | -30 | 6 | + | -233
Cc1ccc(N=C(N)N=C(N)N)cc1 | 0 | 3 | + | -3
COC(=O)c1cc(NC(=O)Cn2c(=O)oc3ccccc32)cc(C(=O)OC)c1 | 0 | -1 | · | -8
O=C1CCSc2c1ccc1ccccc21 | -46 | · | + | ·
Fc1ccc(-c2cn(-c3ccccc3)c3[n+]2CCS3)cc1 | 0 | 6 | + | 1
Cn1c(=O)oc2cc(S(=O)(=O)N3CCCC(C(=O)NCc4ccc5c(c4)OCO5)C3)ccc21 (stereo not given) | 0 | · | i | -6
CCn1ccc(C(=O)Nc2ncc(C)s2)n1 | 2 | 2 | i | 4
Cc1ccc(-c2ccccc2C2=CC(=O)CC(C)(C)C2=O)cc1 | 3 | · | i | ·
NS(=O)(=O)c1ccc(CCNC(=O)COC(=O)CN2C(=O)C3CCCCC3C2=O)cc1 (stereo not given) | -1 | 3 | i | 6
Cc1ccc(NC(=O)CSCc2cc(=O)n3ccsc3n2)c(C)c1 | 2 | 1 | i | 1
CC(C)N(C(=O)[C@H]1C[C@H](CC(=O)NCCN2CCOCC2)C(=O)N2CCc3c([nH]c4cc(-c5ccco5)ccc34)[C@]12C)C(C)C | -2 | · | i | ·
Cc1ccc(OCCC(=O)OCC(=O)Nc2cc(S(=O)(=O)N(C)C)ccc2C)cc1 | 0 | 2 | + | 2
COc1ccc(Br)cc1CN(C)CC(=O)NCc1ccc(F)cc1 | 2 | 2 | + | 8
C[C@H](c1ccccc1)N1C[C@@H](COCc2ccccc2)Oc2cc(N3CCC[C@H]3CO)ccc2S1(=O)=O | -14 | · | i | ·
C/C(Cc1nnn(-c2cc(C)on2)n1)=N\O | 0 | 0 | i | 4
O=C(Nc1cccc(NC(=O)c2ccco2)c1)c1ccccc1 | 1 | 4 | i | -6
CSc1ccc(CNC(=O)Cn2nc(C)c3c(C)n(-c4ccc(C)cc4)nc3c2=O)cc1 | -1 | -3 | i | 13
Cn1c(/C=C/c2ccc(Cl)cc2)c([N+](=O)[O-])c(=O)n(C)c1=O | 34* | · | ? | 10
COc1cc(N2CCCC2)c(OC)cc1/C=C(/C#N)c1ccc(Br)cc1 | -28 | 2 | + | i
CCc1nnc(NC(=O)CCc2ccccc2OC)s1 | 0 | -13 | + | 9
CCOC(=O)c1c(NC(C)=O)sc2c1CCN(Cc1ccccc1)C2 | -105 | 2 | i | -16
Fc1ccc(C2Nc3cccc4cccc(c34)N2)cc1 | 6 | -2 | i | 4
O=c1[nH]c(=O)n([C@H]2C[C@H](O)[C@@H](CO)O2)cc1C(F)(F)F | -5 | 1 | + | -2
CCNC(=S)NNC(=O)c1cc(-c2ccc(OC)cc2)nc2ccccc12 | 4 | 111* | i | -13
Nc1cc([N+](=O)[O-])cc2oc(-c3ccccc3)cc12 | 34* | 1 | i | -55

High-throughput results deposited in PubChem by several laboratories.
